Broadly, the IC50 is the concentration at which inhibition is half-maximal.

The test system of test [1] is MCF7. Nature of the test: Growth inhibition of human MCF7 cells at 10 uM after 4 days by MTT assay in presence of 5% heat-inactivated fetal bovine serum treated with dextran-coated charcoal and 17-beta-estradiol relative to ICI-182780. The following applies: MCF7, 96 h, read-out: GI. The class given is functional. An outline of the steps: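 MCF-7 cells in MEM with 5% dextran-coated-charcoal-treated heat-inactivated FBS plus 1 nM 17β-estradiol were exposed for four days to test compound (10 µM), ICI 182,780 (1 µM) or vehicle. MTT absorbance was read at 550 nm. Effect was calculated as (OD vehicle − OD test) × 100 / (OD vehicle − OD ICI 182,780). Values are mean ± SEM of at least three assays.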

For test [2], the system named is MCF7. Nature of the test: Growth inhibition of human MCF7 cells at 10 uM after 4 days by MTT assay in presence of 10% fetal bovine serum relative to control. The class given is functional. The following applies: MCF7, 96 h, read-out: GI. An outline of the steps:
(§1)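 LNCaP or MCF-7 cells in MEM with 10% FBS were given test compound at 10 µM or 0.1% DMSO vehicle; MCF-7 exposure was four days. MTT read-out at 550 nm. Inhibition was calculated as (OD vehicle − OD test) × 100 / OD vehicle. Values are mean ± SEM, n = 4, ANOVA versus vehicle.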

Test [3] concerns LNCaP. The test can be described thus: Growth inhibition of human LNCAP cells at 10 uM after 4 days by MTT assay in presence of 10% fetal bovine serum relative to control. The format is functional. The following applies: 96 h, read-out: GI. An outline of the steps: as §1
The test system of test [4] is MCF7. The test can be described thus: Growth inhibition of human MCF7 cells after 4 days by MTT assay in presence of 5% heat-inactivated fetal bovine serum treated with dextran-coated charcoal and 17-beta-estradiol. The format is functional, cell-based. The following applies: MCF7, 96 h. In general terms: Tetrazolium dyes change colour on reduction, which living cells bring about.

The subject of test [5] is LNCaP. The test can be described thus: Growth inhibition of human LNCAP cells after 4 days by MTT assay in presence of 10% fetal bovine serum. The class given is functional, cell-based. The following applies: 96 h. Put shortly:
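LNCaP cells were cultured in MEM with 10% FBS in 96-well plates against 0.1% DMSO vehicle. Viable cells were estimated by MTT conversion to formazan, read as absorbance at 550 nm. IC50 was derived from growth inhibition relative to vehicle. Values are mean ± SEM.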

For test [6], the system named is LNCaP. The test can be described thus: Cytotoxicity against human LNCAP cells after 4 days by MTT assay. The class given is functional, cell-based. The note with it: 96 h. An outline of the steps: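 LNCaP cells grown in minimal essential medium with 10% FBS, exposed to secosterols for four days in 96-well plates, with 0.1% DMSO as vehicle. Viable cells were estimated from MTT conversion to formazan, read at 550 nm. Absorbance was expressed relative to vehicle (100%), and IC50 was taken from growth inhibition, mean ± SEM of ≥3 independent assays.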

In test [7] the test system is LNCaP. The test can be described thus: Growth inhibition of human LNCAP cells at 1 uM after 4 days by MTT assay. The format is functional. The following applies: 96 h, read-out: GI.
Test [8] concerns MCF7. The test can be described thus: Cytotoxicity against human MCF7 cells after 4 days by MTT assay. The format is functional, cell-based. The note with it: MCF7, 96 h. An outline of the steps: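 MCF-7 cells in minimal essential medium, with either 10% FBS or 5% dextran-charcoal-treated FBS plus 1 nM 17β-estradiol, were exposed to secosterols for four days. Vehicle was 0.1% DMSO. Read-out was MTT formazan absorbance at 550 nm, expressed as % of vehicle. IC50 was derived from growth inhibition, mean ± SEM of ≥3 independent assays.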

In test [9] the test system is MCF7. Nature of the test: Growth inhibition of human MCF7 cells at 1 uM after 4 days by MTT assay. The class given is functional. The following applies: MCF7, 96 h, read-out: GI.
Test [10] concerns MCF7. Nature of the test: Growth inhibition of human MCF7 cells after 4 days by MTT assay in presence of 10% fetal bovine serum. The class given is functional, cell-based. The note with it: MCF7, 96 h.
For a further test, the system named is HeLa. The test can be described thus: Cytotoxicity against human HeLa cells. The class given is functional, cell-based.
Another test has as its system K562. Nature of the test: Cytotoxicity against human K562 cells. The class given is functional, cell-based.

Some results are limits rather than exact numbers.

As to `C=C(CC[C@@H](C)[C@H]1CC[C@@H](C2=C[C@H](O)[C@H]3C[C@@H](O)CC[C@]3(C)C2=O)[C@]1(C)CCOC(C)=O)C(C)C`, the inhibition of growth at 10 µM with MCF7 [1] is 50%; with MCF7 [2] it was no more than 10%; in the test with LNCaP [3], no more than 10%. Besides, the IC50 in the test on MCF7 [4] came out at 3.8 µM.
In the case of `CC(=O)OCC[C@]1(C)[C@@H]([C@H](C)/C=C\C(C)C(C)C)CC[C@H]1C1=C[C@H](O)[C@H]2C[C@@H](O)CC[C@]2(C)C1=O` (some centres not stated), the inhibition of growth at 10 µM with MCF7 [1] is 62%; in the test on MCF7 [2], 27%; in the test on LNCaP [3], 45%. The IC50 is 6 µM in the test with MCF7 [4] and 6.7 µM with LNCaP [5].
`C[C@]12CC[C@@H]3c4ccc(O)cc4C[C@@H](CCCCCCCCC[S+]([O-])CCCC(F)(F)C(F)(F)F)[C@H]3[C@@H]1CC[C@@H]2O` (some centres not stated) [FULVESTRANT]: the IC50 in the test on LNCaP [6] and in the test on MCF7 [8] was 0.018 µM in each case. Further, the inhibition of growth at 1 µM in the test with LNCaP [7] and in the test on MCF7 [9] was 100% in each case.
With `CCC(C)/C=C/[C@@H](C)[C@H]1CC[C@@H](C2=C[C@H](O)[C@H]3C[C@@H](O)CC[C@]3(C)C2=O)[C@]1(C)CCOC(C)=O` (some centres not stated), the inhibition of growth at 10 µM amounted to 90% with MCF7 [1], 49% in the test with MCF7 [2] and 83% in the test on LNCaP [3]. For the same molecule, the IC50 amounted to 7 µM with MCF7 [10], 5.4 µM in the test with MCF7 [4] and 5.4 µM with LNCaP [5].
For `CC(=O)OCC[C@]1(C)[C@@H]([C@H](C)/C=C/C(C)C)CC[C@H]1C1=C[C@H](O)[C@H]2C[C@@H](O)CC[C@]2(C)C1=O`, the inhibition of growth at 10 µM in the test with MCF7 [1] came out at 86%; in the test with MCF7 [2] it was 34%; with LNCaP [3], 76%. Besides, the concentration for half-maximal inhibition (IC50) in the test with HeLa is 7 µM; in the test with MCF7 [10], 7.6 µM; with MCF7 [4], 7.4 µM; with LNCaP [5] it was 7 µM; in the test on K562, 6.5 µM.

Source of the values: ChEMBL document CHEMBL1152947, “9,11-Secosterols with antiproliferative activity from the gorgonian Eunicella cavolini” (Bioorg Med Chem, 2009).
